The record followed here is ChEMBL document CHEMBL2321727, “The impact of introducing a histidine into an apolar cavity site on docking and ligand recognition” (J Med Chem, 2013).

The subject of experiment [1] is Endolysin (Enterobacteria phage T4), P00720 [L99A,M102H]. The following applies: Tequatrovirus T4.
The test system is the same in experiment [2]. The experiment in a line: Binding affinity to Enterobacteria phage T4 lysozyme L99A/M102H double mutant expressed in Escherichia coli BL21(DE3) assessed as change in melting temperature at 0.5 mM at pH 5.4 by circular dichroism analysis. The conditions noted are these: Tequatrovirus T4. The method in brief: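 T4 lysozyme L99A/M102H from pET-28 in E. coli BL21(DE3), purified on Ni-NTA, ≥95% pure. Thermal melts followed by CD at pH 5.4, at least in triplicate. Ligand added from DMSO to 0.5 mM final, 0.1% DMSO final, controls included. ΔCp set to 10.5 kJ mol⁻¹ K⁻¹. Binder cutoff is ΔTm ≥0.4 °C. ΔGmelt = ΔTm × ΔS, with ΔS = ΔH/Tm.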

Experiment [3] shares this test system. The experiment in a line: Binding affinity to Enterobacteria phage T4 lysozyme L99A/M102H double mutant expressed in Escherichia coli BL21(DE3) assessed as change in melting temperature at 0.5 mM at pH 6.8 by circular dichroism analysis. The conditions noted are these: Tequatrovirus T4. A digest of the protocol:
(§1)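 CD thermal unfolding at pH 6.8 of Ni-NTA-purified T4 lysozyme L99A/M102H expressed from pET-28 in E. coli BL21(DE3). Ligand added from DMSO to 0.5 or 1 mM final, 0.1% DMSO final in all samples and controls. ΔCp set to 8.1 kJ mol⁻¹ K⁻¹. ΔTm ≥0.4 °C scored as binding. ΔGmelt = ΔTm × ΔH/Tm.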

Experiment [4] shares this test system. The conditions noted are these: Tequatrovirus T4. The source holds these as a separate data set.
The test system is the same in experiment [5]. The conditions noted are these: Tequatrovirus T4. The source holds these as a separate data set.
Experiment [6] has as its target Endolysin (Enterobacteria phage T4, UniProt P00720, L99A/M102H). Also noted: species or system Tequatrovirus T4.
Experiment [7] relates to Endolysin (Enterobacteria phage T4), P00720 [L99A,M102H]. The experiment in a line: Binding affinity to Enterobacteria phage T4 lysozyme harboring L99A/M102H double mutant expressed in Escherichia coli BL21(DE3) assessed as change in melting temperature at 1 mM at pH 6.8 by circular dichroism analysis. The following applies: Tequatrovirus T4. A digest of the protocol:
as §1

For experiment [8] the test system is unchanged. The following applies: Tequatrovirus T4. This is another data set of the same source.

As for `C#CC(O)c1ccccc1` (configuration not stated), the ΔTm in experiment [1] stood at 2.2 °C. Consider `Clc1n[nH]c2ncccc12`, for which the ΔTm came to 0.1 °C in experiment [2] and 1 °C in experiment [3]. Turning to `N#Cc1ccc([N+](=O)[O-])s1`, the ΔTm in experiment [4] stood at 0.2 °C. Take `N#Cc1cc(Br)ccc1O`: in experiment [4], the ΔTm stood at 2.2 °C.

As to `OCc1ccc(Cl)c(Cl)c1`, the ΔTm in experiment [4] turned out to be 0.2 °C. Regarding `OCCS`, in experiment [5], the ΔTm worked out at 0 °C.

Take `OCc1cc(Cl)ccc1Cl`: the ΔTm in experiment [4] was -0.1 °C.

With `OCCn1cccn1`, the ΔTm in experiment [4] was found to be 0.3 °C. Regarding `FC(F)(F)c1c[nH]cn1`, in experiment [4], the ΔTm was 1 °C. For the compound `Brc1c[nH]cn1`, in experiment [4], the ΔTm came out at 0.4 °C. In addition, the Kd in experiment [6] is 317 µM. With `Cc1cc(C)n(CO)n1`, the ΔTm in experiment [4] is -0.7 °C; in experiment [7] it was 0.3 °C. As for `O=Cc1cc(O)ccc1Br`, the ΔTm in experiment [2] was found to be 0.9 °C. Turning to `Nc1ncc(Cl)s1`, the ΔTm in experiment [4] stood at 1.1 °C.

On to `c1ccc2oncc2c1`, for which the ΔTm in experiment [4] was 0.2 °C. The same measure, in the same setting: in the case of `OCc1cccc(Br)c1` it was -0.7 °C. For `O=[N+]([O-])c1ccc(O)cc1`, the figures for the ΔTm in experiment [4] and in experiment [7] were 5 °C and 4.5 °C, respectively. As to `CCc1cc(O)ccc1Cl`, the ΔTm in experiment [4] is -0.9 °C. `O=C(O)C(F)(F)F`: the ΔTm in experiment [1] was -0.8 °C. `C#Cc1ccccc1N`: the ΔTm in experiment [2] and in experiment [3] was 0.5 °C each time. As for `Nc1ccccc1`, the ΔTm came out at 0.2 °C in experiment [2] and 0.5 °C in experiment [3]. As for `Oc1cc(C(F)(F)F)ccn1`, the ΔTm in experiment [4] came to 0.1 °C. On to `Cc1cc(C(F)(F)F)n[nH]1`, for which the ΔTm in experiment [4] turned out to be 1.9 °C. Regarding `N#Cc1ccccc1O`, the ΔTm in experiment [8] was 0.6 °C.

For the compound `Cc1cc(C)[nH]n1`, the ΔTm was -0.3 °C in experiment [4] and 1.4 °C in experiment [7]. Regarding `c1ccncc1`, the ΔTm in experiment [7] was 0.1 °C. Turning to `CSc1ccc(F)cc1`, in experiment [4], the ΔTm was 0.4 °C.

Turning to `C=CSc1ccccc1`, in experiment [4], the ΔTm was 1 °C. As to `Nc1ccc(F)cc1Cl`, the ΔTm was -0.3 °C in experiment [4] and 1.3 °C in experiment [7].

Regarding `C=CCc1ccccc1O` [2-ALLYLPHENOL], the ΔTm in experiment [5] amounted to 2.9 °C. With `CC(CO)c1ccccc1` (configuration not stated), the ΔTm in experiment [4] came to 0.1 °C. On to `CC(=O)c1ccc(O)cc1`, for which, in experiment [4], the ΔTm turned out to be 0.5 °C.

As for `N#CNC#N`, in experiment [4], the ΔTm was -0.6 °C. In the case of `Nc1cc(F)c(F)cc1Br`, the ΔTm in experiment [4] is 0.2 °C; in experiment [7], 0.8 °C.
